Source: publication PMC9398096 (Molecular Cancer Therapeutics, 2021)
Where “and” joins values, the source holds several entries; their conditions need not be identical. Equal entries are not always repeated. Where two headings read alike, the source gives them in different places.

Assays:
HL60 cells = test: HL60 xenograft mouse model; type: in vivo, BALB/c Rag-2/JAK3 double-deficient (BRJ) mice; settings: for LINE-1 methylation in bone marrow cells / hemoglobin levels: DAC 1.0 mg/kg or OR21 2.7 mg/kg twice weekly; for LINE-1 methylation in bone marrow cells: vehicle 83.7%; for hemoglobin levels: at the time of sacrifice, vehicle 17.5 g/dL; for human CD45-positive cells in PB: day 37, vehicle 2.96%; for CD11b-positive cells in PB: late treatment from day +28, days +35 to +40, vehicle 43.3%
SKM1 cells = test: SKM1 xenograft mouse model; type: in vivo, BALB/c Rag-2/JAK3 double-deficient (BRJ) mice; settings: twice weekly from day 7 posttransplantation
MDS and AML cells [1] = test: Cell proliferation; type: cell-based, human; settings: dose-dependent
In short: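 Growth of MDS and AML cell lines was measured by CCK-8 assay after 72 hours of treatment across a dose range. IC50 was derived by nonlinear regression of the dose–response curves.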

[2] = Stability of the base moiety in an aqueous environment; settings: pH 6
[3] = Long-term administration safety in BALB/c mice; type: in vivo; settings: for anemia (hematopoietic toxicity) / survival on long-term administration: high dose: DAC 2.5 mg/kg or OR21 7.5 mg/kg
In short: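 Non-immunodeficient BALB/c mice received long-term dosing of the test compound at 7.5 (high) or 3.7 (low) mg/kg, or a reference hypomethylating agent at 2.5 or 1.25 mg/kg. Anemia and survival were monitored while dosing continued, through at least day 57.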

[4] = test system: LINE-1 methylation in Kasumi-1 cells; test: LINE-1 methylation by pyrosequencing in Kasumi-1 cells; type: cell-based, human; settings: 500 nmol/L, untreated 90.7%
DNMT1 = test: Western blot of DNMT1 in MDS and AML cell lines; type: cell-based, human; settings: 100 or 500 nmol/L; MDS-L, SKM1, HL60, THP-1
[5] = test system: LINE-1 methylation in MDS-L cells; test: LINE-1 methylation by bisulfite pyrosequencing in MDS-L cells; type: cell-based, human; settings: 100 nmol/L; for LINE-1 methylation level: untreated 88.9%
[6] = test system: AZA-resistant HL60 (HL60R) cells; test: AZA-resistant HL60; type: cell-based, human; settings: in vitro; similar extent as DAC, more effectively than AZA
[7] = mice, Supplementary Table S4, cited from earlier work
[8] = test system: LINE-1 methylation in HL60 cells; test: LINE-1 methylation by pyrosequencing in HL60 cells; type: cell-based, human; settings: 500 nmol/L, untreated 83.7
[9] = test system: LINE-1 methylation in SKM1 cells; test: LINE-1 methylation by bisulfite pyrosequencing in SKM1 cells; type: cell-based, human; settings: 100 nmol/L, untreated 82.7%
[10] = Pharmacokinetics in cynomolgus monkeys; type: in vivo, cynomolgus monkey
HL60R cells = test: HL60R xenograft model; type: in vivo, mice
[11] = test system: LINE-1 methylation in KG1a cells; test: LINE-1 methylation by pyrosequencing in KG1a cells; type: cell-based, human; settings: 500 nmol/L, untreated 89.1%
MDS-L cells = test: Flow cytometry of differentiation markers CD11b and HLA-DR; type: cell-based, human
MDS and AML cells [12] = test: Apoptosis of MDS and AML cells; type: cell-based, human
[13] = test system: LINE-1 methylation in THP-1 cells; test: LINE-1 methylation by pyrosequencing in THP-1 cells; type: cell-based, human; settings: 500 nmol/L, untreated 69.0%
[14] = DAC 1.0 mg/kg or OR21 2.7 mg/kg twice weekly from day 5, vehicle 44 days
[15] = DAC 1.0 mg/kg or OR21 2.7 mg/kg twice weekly from day 5
[16] = higher dose: DAC 2.0 mg/kg or OR21 5.4 mg/kg, vehicle 48 days

SMILES	median overall survival (HL60 cells; [14])	LINE-1 methylation in bone marrow cells (HL60 cells)	hemoglobin levels (HL60 cells)	human CD45-positive cells in PB (HL60 cells; [15])	median overall survival (HL60 cells; [16])	CD11b-positive cells in PB (HL60 cells)	half-life [2]	anemia (hematopoietic toxicity) [3]	survival on long-term administration [3]	LINE-1 methylation levels, effect of treatment [5]	LINE-1 methylation level [5]	LINE-1 methylation level [9]	also measured
CC[Si](CC)(CC)OC[C@H]1O[C@@H](n2cnc(N)nc2=O)C[C@@H]1O [OR21, 5′-O-triethylsilyl-2′-deoxy-5-azacytidine]	49 days	63.0%	17.1 g/dL and 17.1(±0.31) g/dL	0.75%	57 days	65.5%	20 h	developed anemia by day 29, but recovered by day 57	all were still alive after 80 days	significantly decreased	74.2%	66.9%	human CD45-positive cells in peripheral blood (SKM1 cells; day 28, vehicle 6.40%): 0.31%; median overall survival (SKM1 cells; vehicle 29 days): > 53 days; cell growth (MDS and AML cells [1]): inhibited growth; LINE-1 methylation level [4]: 78.6%; DNMT1 levels versus untreated cells (DNMT1): markedly lower; growth of HL60R cells [6]: inhibited growth; AUC of released DAC ([7]; intraperitoneal 1.59 μmol/L/kg OR21): 0.38 µmol/L/h; peak plasma concentration of DAC ([7]; intraperitoneal administration of 1.59 μmol/L/kg OR21): 0.43 µmol/L; LINE-1 methylation level [8]: 76.0%; AUC ([10]; 10.9 μmol/kg (3.75 mg/kg) duodenal administration): 0.25 (±0.14) μmol/L/hour; AUC ([10]; 9.0 mg/kg (26.3 μmol/kg) duodenal administration): 0.45 ± 0.23 µmol/L/h; survival (HL60R cells; P = 0.0188): significantly prolonged survival; LINE-1 methylation level [11]: 82.4%; expression of CD11b (MDS-L cells): upregulated; expression of HLA-DR (MDS-L cells): downregulated; apoptosis (MDS and AML cells [12]; MDS and AML cells, dose-dependent): induced apoptosis; apoptosis of primary cells (MDS and AML cells [12]; primary MDS and AML cells): induced apoptosis of primary MDS and AML cells; LINE-1 methylation level [13]: 64.6%
Nc1ncn([C@H]2C[C@H](O)[C@@H](CO)O2)c(=O)n1 [DAC, decitabine, reference compound]	46.5 days	56.3%	15.6 g/dL and 15.6 (±1.22) g/dL	1.67%	32 days	75.7%	~20 h	severe anemia	died within 80 days		75.2%	58.4% and 66.9%	anemia ([3]; low dose: DAC 1.25 mg/kg or OR21 3.7 mg/kg): more likely than OR21-treated mice to develop anemia; peak plasma concentration of DAC ([7]; administration of 0.88 μmol/L/kg DAC (calculated as an AUC equivalent to that of released DAC)): 0.64 µmol/L; AUC ([10]; 10.9 μmol/kg (1.67 mg/kg) intravenous): 0.49 (±0.17) μmol/L/hour; enteric bioavailability ([10]; higher dose): did not result in enteric bioavailability; toxicity (HL60R cells): severe toxicity
Nc1ncn([C@@H]2O[C@H](CO)[C@@H](O)[C@H]2O)c(=O)n1 [AZA, azacitidine]										did not decrease	88.8%	72.1%	
